Bioassay records from PubChem BioAssay.
OX1R antag-1: antagonists of human orexin 1 receptor (OX1R); Orexin/Hypocretin receptor type 1 (Homo sapiens), O43613; OX1R-expressing cells, FRET antagonist read-out; inhibition, % at 6.6 µM; 330,000 tested, 1.8% active; in the data active = inhibition mostly above about 38%, no sharp cut-off; inactive = mostly below about 40%;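 also: 0% = agonist challenge alone and 100% = reference antagonist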
TAAR1 antagonist: human TAAR1 antagonists, primary screen, Fluo-8 calcium fluorescence, CHO RD-HGA16 cells. 360,000 tested, 1.5% active. AID 624466, 2012. Trace amine-associated receptor 1 (Homo sapiens), Q96RJ0. inhibition, % at 3 µM. antagonist;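 active = inhibition above a per-plate cutoff, the mean inhibition of test compounds on that plate plus 3 SD, cut at about 49% in these data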;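 also: 0% = DMSO plus EC80 beta-PEA response and 100% = DMSO alone without agonist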
Target sequence (Q96RJ0 whole entry, looked up): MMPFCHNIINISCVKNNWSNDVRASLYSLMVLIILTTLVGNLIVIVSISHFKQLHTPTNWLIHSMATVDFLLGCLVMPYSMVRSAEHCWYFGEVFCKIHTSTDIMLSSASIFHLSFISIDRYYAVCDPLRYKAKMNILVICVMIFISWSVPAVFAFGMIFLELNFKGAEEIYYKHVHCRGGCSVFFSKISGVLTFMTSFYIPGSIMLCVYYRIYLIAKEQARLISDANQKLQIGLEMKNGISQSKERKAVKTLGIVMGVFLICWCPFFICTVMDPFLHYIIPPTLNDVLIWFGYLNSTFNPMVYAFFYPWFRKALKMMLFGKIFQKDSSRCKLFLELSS
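System: CHO RD-HGA16 cells bearing hTAAR1. Reagent: EC80 β-phenethylamine stimulus. Schedule: seeding 17-24 h prior, 75-min 37 °C, 30-min RT dye loading. Signal: Fluo-8 intracellular calcium dye fluorescence, real-time kinetic reads. Read-out: % inhibition from peak post-agonist over basal fluorescence ratio. Benchmarks: vehicle wells and EC80 agonist wells. Replicates: n of 1.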
CHO parental Ca: ATP-evoked calcium signal inhibitors, parental CHO, primary screen, counter-screen for OX1R antagonist project, cell-based, fluorescence, Fluo-8 calcium dye; parental CHO-K1, ATP-induced calcium, Fluo-8 fluorescence; inhibition, % at 5.6 µM; 330,000 tested, 0.63% active;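 active = inhibition above that plate's mean sample inhibition plus 3 SD, cut at about 26% in these data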;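 also: 0% = ATP-challenged DMSO wells and 100% = DMSO wells without ATP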
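test system = CHO parental line | reagent = ATP stimulus | measured by = intracellular calcium via Fluo-8 no-wash fluorescent dye | control set = ATP and no-ATP DMSO wells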
TAAR1 agonist: human TAAR1 agonists, primary screen, Fluo-8 calcium fluorescence, CHO RD-HGA16 cells; Trace amine-associated receptor 1 (Homo sapiens), Q96RJ0; vehicle wells 0%, saturating PEA agonist 100%; activation, % at 3 µM; 360,000 tested, 0.99% active; AID 624467, 2012;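 active = activation above the mean activation of all test compounds in the run plus 3 SD, cut at about 38% in these data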
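Assay system – CHO-derived RD-HGA16 cells with stable Gα16 and human TAAR1 · Compound dosing – one-point dosing at 3 µM (nominal) · Incubation – 17-24 h seeding, 75 min 37 °C dye, 30 min RT · Measured by – kinetic Fluo-8 calcium fluorescence · Control set – DMSO vehicle as 0%, PEA at EC100 as 100% · Repeats – single well for each compound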
OX1R antag-2: OX1R (HCRTR1) antagonists, primary screen, fluorescence, CHO/OX1R cells, Fluo-8 calcium, orexin A; Orexin/Hypocretin receptor type 1 (Homo sapiens), O43613; AID 434989, 2010; inhibition, % at 5 µM; Fluo-8 calcium fluorescence; 330,000 tested, 0.43% active;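 active = inhibition above its plate's threshold, mean inhibition of all tested compounds on the plate plus 3 SD, cut at about 37% in these data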;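 also: 0% = orexin A challenge wells and 100% = SB-334867-A antagonist wells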
GPR7 antag: GPR7 receptor antagonists, primary screen, cell-based, fluorescence, single concentration. Neuropeptides B/W receptor type 1 (Homo sapiens), P48145. GPR7-expressing cells, fluorescence antagonist assay. inhibition, % at 4.4 µM. 290,000 tested, 1.1% active. AID 1861, 2009; in the data active = inhibition above about 16%, passing the limit was not always enough;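 also: cells stimulated with the agonist NPW; 0% = agonist with vehicle and 100% = vehicle without agonist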
Target sequence (P48145 whole entry, looked up): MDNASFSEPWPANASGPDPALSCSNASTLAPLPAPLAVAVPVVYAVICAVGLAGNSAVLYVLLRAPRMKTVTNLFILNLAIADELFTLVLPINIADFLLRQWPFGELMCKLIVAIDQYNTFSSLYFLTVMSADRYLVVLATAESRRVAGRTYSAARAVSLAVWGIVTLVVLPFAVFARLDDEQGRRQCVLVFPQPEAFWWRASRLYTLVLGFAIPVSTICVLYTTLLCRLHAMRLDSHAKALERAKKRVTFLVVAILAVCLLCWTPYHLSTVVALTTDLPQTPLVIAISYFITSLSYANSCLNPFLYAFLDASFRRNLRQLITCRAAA
An asterisk follows results filed as active; · = no result shown. This is a sample that favours compounds with a hit; in the whole collection about 4.5% have one here.

SMILES	OX1R antag-1	TAAR1 antagonist	CHO parental Ca	TAAR1 agonist	OX1R antag-2	GPR7 antag
CCCCNC(=S)Nc1ccc([N+](=O)[O-])cc1	38	2	23	5	18	23*
COc1ccc(NC(=O)Nc2ccc3oc(C)nc3c2)cc1	16	7	-15	4	-19	8
O=C(NCc1cccc(C(F)(F)F)c1)c1csc([C@@H]2O[C@H](CO)[C@H](O)[C@H](O)[C@H]2O)n1	·	-23	·	2	·	·
Cn1nnnc1SCC(=O)Nc1cc(C(F)(F)F)ccc1N1CCOCC1	12	-10	-15	-1	-18	-1
C/C(=N\NC(=O)c1ccc(Br)cc1)C1C(=O)c2ccccc2C1=O	55*	11	-2	2	-1	1
CCSc1cc(C)nc2c(-c3ccccc3)cnn12	59*	-37	-19	-1	-4	-12
CC(C)CC1C(=O)N(Cc2cn(CCC3OCCO3)nn2)CCS(=O)(=O)N1Cc1ccc(-c2ccc(F)cc2)cc1 (stereo not drawn)	·	54*	·	9	·	·
Cc1ccccc1N(CC(=O)N/N=C/c1ccc(N(C)C)cc1)C(=O)c1ccccc1	63*	0	-20	2	-26	-4
CC(Oc1cccc(Cl)c1)C(=O)Nc1ccc(S(=O)(=O)NC2=NCCCCC2)cc1 (stereo not drawn)	5	13	11	40*	7	·
COc1cccc(CN(C)C(=O)COc2cccc3c2OC(C)(C)C3)c1OC	·	-12	·	-1	·	·
Cc1cc(C(=O)CSc2nc3ccccc3c(=O)[nH]2)c(C)n1CC1CCCO1 (stereo not drawn)	31	27	60*	7	25	-5
NS(=O)(=O)c1ccc(CCNC(=O)C2CCCN2C(=O)c2cccs2)cc1 (stereo not drawn)	·	-26	·	4	·	·
O=C(NCc1ccc(F)cc1)c1cccc(S(=O)(=O)N2CCOCC2)c1	-2	-8	-8	5	-17	·
O=C(C1CCCN(S(=O)(=O)c2cccc3nonc23)C1)N1CCN(c2cccc(Cl)c2)CC1 (stereo not drawn)	9	49*	-5	10	-17	8
O=C(Nc1ccc(N2CCOCC2)c(Cl)c1)c1ccc(Br)o1	16	60*	1	18	15	-8
COc1ccc(-c2ccc3c(c2)S(=O)(=O)c2cccc(C(=O)NC[C@@H]4CCCO4)c2C3=O)cc1OC	37*	57*	-13	21	9	·
COc1cc(NC(=O)c2ccccc2)c(OC)cc1NC(=O)CN1C(=O)NC2(CCCCC2C)C1=O (stereo not drawn)	4	1	-24	2	-16	·
CC1(C(=O)NCc2cccc3ccccc23)CCN1Cc1ccccc1OC(F)F (stereo not drawn)	·	17	·	1	·	·
CC(O)(CS(=O)(=O)Cc1ccccc1)c1ccccc1 (stereo not drawn)	-1	-7	-2	0	-13	-10
CCC(=O)NC1=C(NC(C)c2ccccc2)C(=O)c2ccccc2C1=O (stereo not drawn)	64*	0	-12	4	-21	-7
CCN(CC)c1ccc(-c2nnc(SCC(=O)N(CCOC)c3c(N)n(CC(C)C)c(=O)[nH]c3=O)o2)cc1	57*	1	-23	-1	-26	·
CC(=O)Nc1ccc(S(=O)(=O)Nc2ccccc2C(=O)N2CCCCCC2)cc1	9	2	-7	1	-11	-7
CNC(=O)COC(=O)/C=C/c1cn(-c2ccccc2)nc1-c1ccc2c(c1)OCCO2	19	-17	3	4	-9	-6
CCN(C(=O)CN1C(=O)c2ccc([N+](=O)[O-])cc2C1=O)C1CCCCC1	56*	4	-4	0	-12	-5
O=C(Nc1ncccn1)c1ccc([N+](=O)[O-])cc1Cl	35	-7	6	3	-6	-14
SMILES	OX1R antag-1	TAAR1 antagonist	CHO parental Ca	TAAR1 agonist	OX1R antag-2	GPR7 antag
CN1CCN(C(=O)c2cc3c(s2)-c2ccccc2S(=O)(=O)C3)CC1	42	-11	-10	1	-9	-4
COc1ccc(-c2nc3ccc(Br)cn3c2Cc2ccccc2)cc1OC	·	-4	·	0	·	·
Cc1ccc(OCC(=O)N(Cc2ccco2)c2c(N)n(Cc3ccccc3)c(=O)[nH]c2=O)cc1C	8	-2	-14	5	-30	·
O=C(OCCOc1ccccc1Cl)c1ccc(-n2cnnn2)cc1	11	14	5	6	-5	17*
CC1CCCC(C)N1C(=O)COC(=O)c1ccc([N+](=O)[O-])o1 (stereo not drawn)	39*	-12	6	2	-22	·
O=C1c2ccccc2C(c2nnnn2Cc2ccccc2)N1Cc1cccc(F)c1 (stereo not drawn)	·	-6	·	1	·	·
Nc1ccc(Nc2nc(-c3cc4ccccc4oc3=O)cs2)cc1	3	1	0	2	-6	-6
N#CC(C#N)=C1C=CC=CN1/C(=C\c1ccco1)C(=O)c1ccccc1	51	11	32	10	6	39*
O=C(NCCn1cc(SCc2ccc(F)cc2)c2ccccc21)c1ccccc1F	29	·	71*	·	9	-10
CC1(C)Cc2cccc(OCC(=O)OCc3nnc(-c4ccccc4)o3)c2O1	3	-10	-14	0	-22	·
CC(=O)OC[C@]12CC[C@H]3[C@@](C)(CC[C@H]4C(C)(C)CCC[C@]34C)[C@@H]1CC(C1=CC(=O)OC1O)O2 (stereo partly drawn)	·	60*	·	1	·	·
CC(C)n1c(CNC(=O)c2ccccc2F)nnc1SCC(=O)c1ccc(F)cc1	·	-16	·	39*	·	·
Cc1nc(/N=C(\N)NC(=O)c2ccccc2)nc2ccccc12	72*	·	-22	·	27	-9
O=C(OC1Cn2c(=O)ccc(=O)n2C1)c1ccc([N+](=O)[O-])cc1	45*	6	-5	2	-10	6
COc1ccccc1-c1c(-c2ccc(OCC(=O)NN)cc2O)n[nH]c1C(F)(F)F	-1	-20	-24	7	-14	-6
O=C(Nc1ccc2c(c1)OCO2)c1cc(-c2cccc(O)c2)on1	53	-3	6	4	3	1
COc1ccc(C(=O)CSc2nnc(CN3CCCCC3)n2-c2ccc(F)cc2)cc1	4	17	-10	47*	-13	9
CC1(C(=O)NNC(=O)c2cccc([N+](=O)[O-])c2)CC1(Br)Br (stereo not drawn)	42*	-44	-23	-1	-17	-22
C=CCC[C@H](Cc1ccc(F)cc1)C(=O)O[C@H](CNC(=O)[C@@H](CC=C)CC(=O)N(CCO)Cc1ccccc1)c1ccccc1	10	56*	-7	8	21	·
CC(=O)c1cccc(NC(=O)CCNS(=O)(=O)c2cccc3nsnc23)c1	58*	-3	-14	9	-20	8
Cc1ccc(S(=O)(=O)Nc2ccc3nc(N)sc3c2)cc1	19	23	34*	5	32	-1
O=C(NCc1cc(C(F)(F)F)ccc1Cl)c1cccc2c1C(=O)c1ccc(N3CCC(Cc4ccccc4)CC3)cc1S2(=O)=O	7	·	-11	·	-19	·
